Measurements as given in ChEMBL document CHEMBL3784950, “Higginsianins A and B, Two Diterpenoid α-Pyrones Produced by Colletotrichum higginsianum, with in Vitro Cytostatic Activity” (J Nat Prod, 2016).
Activity calls are given as the source filed them. The rule behind the calls is not given here.

Tests used:
[1] = (§1) Antiproliferative activity against mouse B16F10 cells assessed as cell viability after 72 hrs by MTT assay; type: functional, cell-based; conditions: B16-F10, 72 h
Outline: (§2)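 Cells cultured 72 h with compound; MTT conversion to formazan read by spectrophotometry as a measure of metabolically active cells. IC50 is the concentration that reduces growth by 50% relative to control optical density. Six replicates per condition; one or two independent sextuplicate experiments.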

MCF7 = experiment: Antiproliferative activity against human MCF7 cells assessed as cell viability after 72 hrs by MTT assay; type: functional, cell-based; conditions: for IC50: MCF7, 72 h; outline: as §2
A549 = experiment: Antiproliferative activity against human A549 cells assessed as cell viability after 72 hrs by MTT assay; type: functional, cell-based; conditions: for IC50: A549, 72 h; outline: as §2
SK-MEL-28 = experiment: Antiproliferative activity against human SK-MEL-28 cells assessed as cell viability after 72 hrs by MTT assay; type: functional, cell-based; conditions: for IC50: SK-MEL-28, 72 h; outline: as §2
[2] = (§3) Antiproliferative activity against human Hs683 cells assessed as cell viability after 72 hrs by MTT assay; type: functional, cell-based; conditions: Hs 683, 72 h; outline: as §2
[3] = (§4) Antiproliferative activity against human U373 cells assessed as cell viability after 72 hrs by MTT assay; type: functional, cell-based, U-373MG ATCC; conditions: U373 MG; outline: as §2
[4] = Stability in human Hs683 cells assessed as photosensitivity at 1 to 40 uM by quantitative video microscopic analysis; type: ADME, cell-based; conditions: hs 683, 40 µM
[5] = Stability in human Hs683 cells assessed as photoactivity at 1 to 40 uM by quantitative video microscopic analysis; type: ADME, cell-based; conditions: hs 683, 40 µM
Hs 683 [6] = experiment: Cytostatic activity against human Hs683 cells assessed as morphological changes at 1 uM after 48 hrs by phase contrast microscopic analysis; type: functional, cell-based
Outline: (§5)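 Phase-contrast microscopy of Hs683 glioma cells treated at 1 versus 50 μM, judging cytostatic versus cytotoxic morphology.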

[7] = Antiproliferative activity against human Hs683 cells assessed as growth inhibition at 1 uM after 72 hrs by quantitative video microscopic analysis relative to control; type: functional; conditions: Hs 683, 72 h, read-out: GI
Outline: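 Hs683 cells filmed by computer-assisted phase-contrast microscopy at 1 μM and 40 μM versus control. Global growth is the cell count on the last image divided by that on the first, taken at 24, 48 and 72 h. The GGR index is treated global growth divided by control global growth. Run once in duplicate; mean ± SEM.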

Hs 683 [8] = experiment: Cytotoxicity against human Hs683 cells assessed as morphological changes at 50 uM after 48 hrs by phase contrast microscopic analysis; type: functional, cell-based; outline: as §5
U-373MG ATCC = experiment: as §4; type: functional, cell-based; outline: as §2
B16-F10 = experiment: as §1; type: functional, cell-based; outline: as §2
Hs 683 [9] = experiment: as §3; type: functional, cell-based; outline: as §2

Row | SMILES | IC50 [1] [µM] | IC50 (MCF7) [µM] | IC50 (A549) [µM] | IC50 (SK-MEL-28) [µM] | IC50 [2] [µM] | IC50 [3] [µM] | Stability [4] | Stability [5] | Activity (Hs 683 [6]) | inhibition of growth at 1 µM [7] [%] | Activity (Hs 683 [8]) | Activity (U-373MG ATCC) | Activity (B16-F10) | Activity (MCF7) | Activity (A549) | Activity (SK-MEL-28) | Activity (Hs 683 [9])
1 | C=C1CC[C@@H]2[C@](C)(CC[C@H]3CO[C@H](C=C(C)C)C[C@]32C)[C@@H]1Cc1c(O)c(C)c(C)oc1=O | 25 | 24 | 35 | 51 | 49 | – | – | – | – | – | – | – | – | – | – | – | –
2 | C=C1CC[C@@H]2[C@](C)(CC[C@H]3O[C@H](C=C(C)C)C[C@@]23C)[C@@H]1Cc1c(OC(C)=O)c(C)c(C)oc1=O | 2 | 41 | 47 | 84 | 1 | – | – | – | – | – | – | – | – | – | – | – | –
3 | C=C1CC[C@@H]2[C@](C)(CC[C@H]3O[C@H](C=C(C)C)C[C@@]23C)[C@@H]1Cc1c(OC)c(C)c(C)oc1=O | 1 | 38 | 16 | 48 | 0.4 | – | – | – | – | – | – | – | – | – | – | – | –
4 | C=C1CC[C@@H]2[C@](C)(CC[C@H]3O[C@H](C=C(C)C)C[C@@]23C)[C@@H]1Cc1c(O)c(C)c(C)oc1=O | 1 | 19 | 33 | 73 | 1 | 63 | Stable | Stable | Active | 50 | Active | – | – | – | – | – | –
5 | C=C1CC[C@H]2[C@](C)(CCC=C(C)C)[C@H](O)CC[C@]2(C)[C@@H]1Cc1c(O)c(C)c(C)oc1=O | 3 | 2 | 29 | 88 | 2 | 84 | – | – | – | – | – | – | – | – | – | – | –
6 | C=C1CC[C@@H]2[C@](C)(CC[C@H](O)[C@@]2(C)CCC=C(C)C)[C@@H]1Cc1c(O)c(C)c(C)oc1=O | – | – | – | – | – | – | – | – | – | – | – | inactive | inactive | inactive | inactive | inactive | inactive
7 | C=C1CC[C@H]2[C@]3(C)C[C@@H](C=C(C)C)O[C@H]3CC[C@]2(C)[C@@H]1Cc1c(O)c(C)c(C)oc1=O | – | – | – | – | – | – | – | – | – | – | – | inactive | inactive | inactive | inactive | inactive | inactive
